Reference: ChEMBL document CHEMBL1165950, “Design and synthesis of new potent anticancer pyrazoles with high FLT3 kinase inhibitory selectivity” (Bioorg Med Chem, 2010)

How the values were obtained:
Assay type in all cases: functional
SNB-19 = experiment: Cytotoxicity against human SNB19 cells assessed as cell growth at 100 nM after 48 hrs by sulforhodamine B assay; conditions: SNB-19, 48 h, read-out: Activity
M14 [1] = experiment: Cytotoxicity against human M14 cells assessed as cell growth at 10 uM; conditions: read-out: Activity
Method in brief: (§1)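 NCI-60 screen: cells grown in RPMI 1640 with 5% FBS and 2 mM L-glutamine, plated at 5000–40,000 cells/well according to doubling time, and preincubated 24 h at 37 °C, 5% CO2. The single 10 µM dose (DMSO stock) was added, then incubated 48 h. Cells were TCA-fixed and stained with 0.4% SRB, read at 515 nm, and growth % calculated against time-zero and control plates.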

SW-620 = experiment: Cytotoxicity against human SW620 cells assessed as cell growth at 10 uM after 48 hrs by sulforhodamine B assay; conditions: SW-620, 48 h, read-out: Activity
SF-539 = experiment: Cytotoxicity against human SF539 cells assessed as cell growth at 0.001 uM after 48 hrs by sulforhodamine B assay; conditions: SF-539, 48 h, read-out: Activity
A498 = experiment: Cytotoxicity against human A498 cells assessed as cell growth at 10 uM; conditions: read-out: Activity
Method in brief: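 Single-dose NCI-60 screen at 10 µM. Cells were grown in RPMI 1640 with 5% FBS and 2 mM L-glutamine, then treated for 48 h at 37 °C. Protein was measured by SRB staining with absorbance at 515 nm. Percentage growth was recorded, and inhibition percentage was calculated as 100 minus growth percentage.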

SF-268 [2] = experiment: Cytotoxicity against human SF268 cells assessed as cell growth at 10 uM; conditions: read-out: Activity; method in brief: as §1
NCI-H322M [3] = experiment: Cytotoxicity against human NCI-H322M cells assessed as cell growth at 1 uM after 48 hrs by sulforhodamine B assay; conditions: read-out: Activity
COLO 205 = experiment: Cytotoxicity against human COLO205 cells assessed as cell growth at 0.01 uM after 48 hrs by sulforhodamine B assay; conditions: COLO 205, 48 h, read-out: Activity
Method in brief: (§2)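 NCI-60 five-dose screen. Cells were grown in RPMI 1640 with 5% FBS and 2 mM L-glutamine, plated at 5000–40,000 cells/well and preincubated for 24 h. Time-zero plates were TCA-fixed. DMSO-solubilized drug was added at five concentrations (10-fold or ½-log serial dilutions) for 48 h at 37 °C, 5% CO2. Cells were TCA-fixed, stained with 0.4% SRB and read at 515 nm. Percent growth used time-zero, control and test absorbances.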

U-251 = experiment: Cytotoxicity against human U251 cells assessed as cell growth at 10 uM; conditions: read-out: Activity; method in brief: as §1
OVCAR-3 = experiment: Cytotoxicity against human OVCAR-3 cells assessed as cell growth at 10 uM after 48 hrs by sulforhodamine B assay; conditions: OVCAR-3, 48 h, read-out: Activity
TK-10 = experiment: Cytotoxicity against human TK10 cells assessed as cell growth at 100 nM after 48 hrs by sulforhodamine B assay; conditions: TK-10, 48 h, read-out: Activity
[4] = Cytotoxicity against human RPMI8266 cells assessed as cell growth at 1 uM after 48 hrs by sulforhodamine B assay; conditions: read-out: Activity
M14 [5] = experiment: Cytotoxicity against human M14 cells assessed as cell growth at 0.001 uM after 48 hrs by sulforhodamine B assay; conditions: M14, 48 h, read-out: Activity
A549 [6] = experiment: Cytotoxicity against human A549 cells assessed as cell growth at 0.001 uM after 48 hrs by sulforhodamine B assay; conditions: A549, 48 h, read-out: Activity; method in brief: as §2
HL-60(TB) = experiment: Cytotoxicity against human HL-60(TB) cells assessed as cell growth at 0.001 uM after 48 hrs by sulforhodamine B assay; conditions: HL-60, 48 h, read-out: Activity
Method in brief: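 NCI 60-cell panel. Cells are grown in RPMI 1640 with 5% FBS and 2 mM L-glutamine, seeded at 5000–40,000 cells/well according to doubling time, and preincubated 24 h. Time-zero plates are TCA-fixed. Compound from DMSO stock is given at five 10-fold or 1/2-log concentrations for 48 h at 37 °C, 5% CO2. Suspension cells are fixed with 80% TCA (final 16%) and SRB-stained, with absorbance at 515 nm. Percent growth is derived from Tz, control and test readings.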

NCI-H322M [7] = experiment: Growth inhibition of human NCI-H322M cells after 48 hrs by sulforhodamine B assay; conditions: for CC50: read-out: LC50 (the source's name)
Method in brief: (§3)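 NCI 60-cell screen, five-dose mode. Cells grown in RPMI 1640 with 5% FBS and 2 mM L-glutamine and plated at 5000-40,000 cells/well according to doubling time. After 24 h preincubation, a Tz plate was TCA-fixed. Five concentrations (10-fold or 1/2 log dilutions) were applied for 48 h at 37 °C. SRB staining read at 515 nm. IC50 taken from [(Ti-Tz)/(C-Tz)]×100 = 50.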

786-0 [8] = experiment: Cytotoxicity against human 786-0 cells assessed as cell growth at 100 nM after 48 hrs by sulforhodamine B assay; conditions: 786-0, 48 h, read-out: Activity; method in brief: as §2
NCI-H23 [9] = experiment: Cytotoxicity against human NCI-H23 cells assessed as cell growth at 1 uM after 48 hrs by sulforhodamine B assay; conditions: NCI-H23, 48 h, read-out: Activity
SK-MEL-5 [10] = experiment: Growth inhibition of human SK-MEL-5 cells after 48 hrs by sulforhodamine B assay; conditions: SK-MEL-5, 48 h; for CC50: read-out: LC50 (the source's name); method in brief: as §3
HCT-15 = experiment: Growth inhibition of human HCT15 cells after 48 hrs by sulforhodamine B assay; conditions: HCT-15, 48 h; for CC50: read-out: LC50 (the source's name); method in brief: as §3
MCF7 = experiment: Cytotoxicity against human MCF7 cells assessed as cell growth at 10 uM; conditions: read-out: Activity; method in brief: as §1
SF-268 [11] = experiment: Cytotoxicity against human SF268 cells assessed as cell growth at 0.01 uM after 48 hrs by sulforhodamine B assay; conditions: SF-268, 48 h, read-out: Activity
A549 [12] = experiment: Growth inhibition of human A549 cells after 48 hrs by sulforhodamine B assay; conditions: A549, 48 h
Method in brief: (§4)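 NCI five-dose SRB assay in RPMI 1640 with 5% FBS and 2 mM L-glutamine. Cells were preincubated 24 h, then exposed 48 h at 37 °C to five concentrations (10-fold or half-log serial dilutions from DMSO stocks). TCA fixation, SRB staining, and absorbance at 515 nm followed. IC50 was taken where [(Ti−Tz)/(C−Tz)]×100 = 50, with Tz as time-zero cell density.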

NCI-H23 [13] = experiment: Cytotoxicity against human NCI-H23 cells assessed as cell growth at 10 uM; conditions: read-out: Activity; method in brief: as §1
SK-MEL-5 [14] = experiment: Cytotoxicity against human SK-MEL-5 cells assessed as cell growth at 10 uM; conditions: read-out: Activity; method in brief: as §1
786-0 [15] = experiment: Cytotoxicity against human 786-0 cells assessed as cell growth at 0.001 uM after 48 hrs by sulforhodamine B assay; conditions: 786-0, 48 h, read-out: Activity; method in brief: as §2
CCRF-CEM = experiment: Growth inhibition of human CCRF-CEM cells after 48 hrs by sulforhodamine B assay; method in brief: as §4

Structure (SMILES)	growth at 0.1 µM (SNB-19) [%]	growth at 10 µM (M14 [1]) [%]	growth at 10 µM (SW-620) [%]	growth at 0.001 µM (SF-539) [%]	growth at 10 µM (A498) [%]	growth at 10 µM (SF-268 [2]) [%]	growth at 1 µM (NCI-H322M [3]) [%]	growth at 0.01 µM (COLO 205) [%]	growth at 10 µM (U-251) [%]	growth at 10 µM (OVCAR-3) [%]	growth at 0.1 µM (TK-10) [%]	growth at 1 µM [4] [%]	growth at 0.001 µM (M14 [5]) [%]	growth at 0.001 µM (A549 [6]) [%]	growth at 0.001 µM (HL-60(TB)) [%]	GI50 (NCI-H322M [7]) [µM]	TGI (NCI-H322M [7]) [µM]	CC50 (NCI-H322M [7]) [µM]	growth at 0.1 µM (786-0 [8]) [%]	growth at 1 µM (NCI-H23 [9]) [%]	also measured
COc1cc(C)cc(-c2c(-c3ccnc(-c4ccc(N(C)C)cc4)c3)cnn2CC#N)c1	27	-17.5	11	104	21.3	26.4	34	72	11.2	1	44	-31	95	95	82	0.331	> 100	> 100	6	17	GI50 (SK-MEL-5 [10]): 0.0394 µM; TGI (SK-MEL-5 [10]): 0.309 µM; CC50 (SK-MEL-5 [10]): > 100 µM; GI50 (HCT-15): 0.0766 µM; TGI (HCT-15): > 100 µM; CC50 (HCT-15): > 100 µM; growth at 10 µM (MCF7): 2.45%; growth at 0.01 µM (SF-268 [11]): 29%; GI50 (A549 [12]): 0.155 µM; LC50 (A549 [12]): > 100 µM; TGI (A549 [12]): > 100 µM; growth at 10 µM (NCI-H23 [13]): -10.3%; growth at 10 µM (SK-MEL-5 [14]): -18.4%; growth at 0.001 µM (786-0 [15]): 95%; GI50 (CCRF-CEM): 0.237 µM; LC50 (CCRF-CEM): > 100 µM; TGI (CCRF-CEM): > 100 µM
COc1cc(C)cc(-c2nn(CC#N)cc2-c2ccc(-c3cccc(C(C)=O)c3)nc2)c1	99	6.52	-11	94	19.7	49.3	24	100	11.8	-64	101	8	94	97	94	4.36	50.8	> 100	92	17	GI50 (SK-MEL-5 [10]): 1.54 µM; TGI (SK-MEL-5 [10]): 6.79 µM; CC50 (SK-MEL-5 [10]): 39.8 µM; GI50 (HCT-15): 2.14 µM; TGI (HCT-15): > 100 µM; CC50 (HCT-15): > 100 µM; growth at 10 µM (MCF7): 8.74%; growth at 0.01 µM (SF-268 [11]): 94%; GI50 (A549 [12]): 3.87 µM; LC50 (A549 [12]): > 100 µM; TGI (A549 [12]): 30.8 µM; growth at 10 µM (NCI-H23 [13]): 25.1%; growth at 10 µM (SK-MEL-5 [14]): 4.86%; growth at 0.001 µM (786-0 [15]): 97%; GI50 (CCRF-CEM): 2.61 µM; LC50 (CCRF-CEM): > 100 µM; TGI (CCRF-CEM): > 100 µM
